Assay results: PubChem BioAssay
Inconclusive results are not listed.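 How the source made its calls, unless noted: active means cell viability at or below a set limit in both duplicate runs, the limit being the all-compound median minus 4 SD (cut at about 23% in these data, passing the limit was not always enough); inconclusive means no clear call, values can overlap the other calls; inactive means the rest.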

Columns and labels:
[1] = S. cerevisiae growth inhibition in permissive medium (OD615), pilot counter-assay for S. cerevisiae lifespan shortening project, permissive growth control (AID 705;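 active means growth inhibition above 25% in both replicates, a cutoff set 3 SD above the mean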); conditions: OD615, 24 h, at 10 µM, hits give high values
Method in brief: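 System: S. cerevisiae with engineered DeaD lifespan system. Medium: SC raffinose/galactose permissive medium. Doses: single compound dose of 10 µM, 0.25% DMSO final. Schedule: 24 h exposure, 30 °C. Measured by: OD615 turbidity read. Read-out: growth inhibition.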

[2] = S. cerevisiae growth inhibition in restrictive medium, OD615, pilot screen, restrictive growth control, yeast lifespan reduction project (AID 706;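 active means growth inhibition above a set limit, 3 SD over mean compound inhibition, in both replicates, cut at about 43% in these data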;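 further: modified DeaD lifespan yeast strain shifted to restrictive glucose medium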); conditions: OD615, 48 h, at 10 µM, hits give high values
Method in brief: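 Assay system – genetically modified Saccharomyces cerevisiae, DeaD replicative lifespan assay strain · Medium – CSMM-D glucose medium · Doses – 10 µM compound, 0.25% DMSO · Times – 4 h pre-incubation, 48 h exposure at 30 °C · Signal – optical density at 615 nm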

[3] = doxorubicin toxicity protection in MRP-1 cells – H69AR cells, CellTiter-Glo, duplicate, MRP-1 activator project, pilot screen (AID 807;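 active means viability increase at or above a cutoff of the median across tested compounds plus 3 SD, cut at about 8.5% in these data, passing the limit was not always enough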;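 further: compound pretreatment 18-22 h then 72 h combined with doxorubicin; 0% = doxorubicin alone and 100% = vehicle without doxorubicin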); conditions: H69AR viability with doxorubicin, CellTiter-Glo luminescence; at 10 µM; hits give high values
[4] = viability of HCT116 without oncogenic beta-catenin – human colon tumor cells, pilot screen (AID 823); conditions: HCT116 beta-catenin knockout viability, CellTiter-Glo, 60 h; at 10 µM; hits give low values;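 further: 0% = wells killed by 20 µM Hyamine and 100% = untreated DMSO cell wells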
[5] = viability of PTEN-null HCT116 cells – cell-based, HCT116 clonal line, CellTiter-Glo, pilot screen (AID 824;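 active means viability at or below 27.92% in each of two runs, the all-compound median minus 4 SD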;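 further: 0% = 20 µM Hyamine control and 100% = vehicle cell control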); conditions: HCT116 PTEN-deleted viability, 60 h, at 10 µM, hits give low values
[6] = RAM pathway blockade in budding yeast – dse1pr::URA3 reporter, 5-FOA selection, pilot screen (AID 869;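 active means inhibition over a set limit, the all-compound mean plus 3 SD, in both replicate runs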;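 further: 0% = DMSO wells with no growth and 100% = 10 µM 1-NA-PP1 with full growth; RAM network block rescues cells from 5-FOA so hits raise OD615 growth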); conditions: S. cerevisiae dse1pr::URA3 5-FOA growth, OD615, 2 d; at 10 µM; hits give high values; strain carries analog-sensitive mutant Cbk1 kinase
[7] = RAM signaling pathway blockade in yeast – S. cerevisiae, Pdr1DBD-CYC8 efflux-inhibited sensitized strain, primary screen (AID 1298;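 active means RAM network inhibition above 8.4% in each of two replicates, 3 SD over the compound average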;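 further: 0% = DMSO untreated cells without growth and 100% = 10 µM 1-NA-PP1 full growth; higher means more yeast growth rescued from 5-FOA killing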); conditions: S. cerevisiae cbk1-as DSE1-URA3 strain, 5-FOA growth OD615, 2 d; at 50 µM; hits give high values

O=C1c2oc3ccccc3c(=O)c2C(c2cccc(O)c2)N1c1ccccn1 (configuration not stated)
inactive: growth inhibition [1] -7.62% | growth inhibition [2] -6.25% | viability increase [3] -0.37% | viability [4] 82.2% | viability [5] 79.6% | inhibition [6] 1.85% | RAM network inhibition [7] -0.1%

CCCC(=O)NCCCCNC(=O)CCC
inactive: growth inhibition [1] 2.78% | growth inhibition [2] 2.44% | viability increase [3] -0.9% | viability [4] 96.4% | viability [5] 101% | inhibition [6] 0.09% | RAM network inhibition [7] 4.07%

CCOc1cc(C#N)c(NC(=O)c2ccnn2C)cc1OCC
inactive: growth inhibition [1] 8.46% | growth inhibition [2] 2.96% | viability increase [3] -2.47% | viability [4] 82.3% | viability [5] 97.7% | inhibition [6] 0.55% | RAM network inhibition [7] 5.18%

Cc1ccc(C(=O)NCCn2cc(SCC(=O)Nc3nnc(C)s3)c3ccccc32)cc1
inactive: growth inhibition [1] 5.58% | growth inhibition [2] 24.1% | viability increase [3] 2.91% | viability [4] 62.5% | viability [5] 81.3% | inhibition [6] 1.07% | RAM network inhibition [7] 0.63%

CC(NS(=O)(=O)c1ccc(Br)cc1)C(c1cccs1)N1CCN(C)CC1 (configuration not stated)
inactive: growth inhibition [1] -5.18% | growth inhibition [2] 3.13% | viability increase [3] -2.85% | viability [4] 78.2% | viability [5] 84.2% | inhibition [6] 0.53% | RAM network inhibition [7] 0.88%

CCCc1nc(C)c(-c2ccc(OC)c(OC)c2)c(=O)[nH]1
inactive: growth inhibition [1] -17.9% | growth inhibition [2] -15.2% | viability increase [3] -0.18% | viability [4] 101% | viability [5] 95.3% | inhibition [6] 2.53% | RAM network inhibition [7] 0.84%

CC(C)Oc1cc(O)c2c(=O)c(-c3ccc(O)cc3)coc2c1
inactive: growth inhibition [1] -14.2% | growth inhibition [2] -15.1% | viability increase [3] -6.33% | viability [4] 79.8% | viability [5] 64.5% | inhibition [6] 0.605% | RAM network inhibition [7] -3.3%

CCCc1nc(SCC(=O)Nc2cc(C)on2)c2c(=O)n(C)c(=O)n(C)c2n1
inactive: growth inhibition [1] 4.81% | growth inhibition [2] 4.73% | viability increase [3] -1.05% | viability [4] 97.1% | viability [5] 93% | inhibition [6] 3.88% | RAM network inhibition [7] 4.78%

CCOc1ccccc1N1CCN(S(=O)(=O)CC)CC1
inactive: growth inhibition [1] -0.885% | growth inhibition [2] 4.05% | viability increase [3] -1.83% | viability [4] 94.9% | viability [5] 97.6% | inhibition [6] 0.455% | RAM network inhibition [7] 6.05%

O=C1CN(C(=O)CN2CCOCC2)C(c2ccccc2)c2cc(Br)ccc2N1 (configuration not stated)
inactive: growth inhibition [1] -9.19% | growth inhibition [2] -11.4% | viability increase [3] -3.48% | viability [4] 96.4% | viability [5] 92.8% | inhibition [6] 0.785% | RAM network inhibition [7] 1.01%

COC(=O)Cn1c(CN2CCN(c3ccc(F)cc3)CC2)nc2c1c(=O)n(C)c(=O)n2C
inactive: growth inhibition [1] -1.31% | growth inhibition [2] -4.9% | viability increase [3] -0.86% | viability [4] 85.1% | viability [5] 86.2% | inhibition [6] 2.88% | RAM network inhibition [7] 1.93%

COc1ccc(C2C(C(=O)Nc3cc(C)on3)c3ccccc3C(=O)N2C)cc1 (configuration not stated)
inactive: growth inhibition [1] 2.9% | growth inhibition [2] -2.79% | viability increase [3] -1.73% | viability [4] 101% | viability [5] 101% | inhibition [6] 1.46% | RAM network inhibition [7] 0.37%

CC1(C)NC(C)(C)c2nonc2/C1=N\O
inactive: growth inhibition [1] -15.2% | growth inhibition [2] -9.79% | viability increase [3] 0.39% | viability [4] 99.3% | viability [5] 102% | inhibition [6] 1.34% | RAM network inhibition [7] -0.43%

Cc1ccc(CN2CCNC(=O)C2CC(=O)O)o1 (configuration not stated)
inactive: growth inhibition [1] -8.29% | growth inhibition [2] 2.8% | viability increase [3] -0.83% | viability [4] 105% | viability [5] 104% | inhibition [6] 1.5% | RAM network inhibition [7] 2.4%

Cc1ccccc1-c1nc(CN2CCC(C(=O)O)CC2)c(C)o1
inactive: growth inhibition [1] 1.1% | growth inhibition [2] -0.365% | viability increase [3] -0.95% | viability [4] 103% | viability [5] 93.9% | inhibition [6] 0% | RAM network inhibition [7] 0.11%

O=C(NC1CCCc2ccccc21)C1CCC(CNc2c(N3CCOCC3)c(=O)c2=O)CC1 (configuration not stated)
inactive: growth inhibition [1] -6.7% | growth inhibition [2] 7.02% | viability increase [3] -0.75% | viability [4] 105% | viability [5] 107% | inhibition [6] 1.08% | RAM network inhibition [7] 1.43%

CC(=O)c1c(N(C)C)ccnc1C(F)(F)F
inactive: growth inhibition [1] -3.09% | growth inhibition [2] 8.03% | viability increase [3] -2.95% | viability [4] 107% | viability [5] 95.4% | inhibition [6] 1.92% | RAM network inhibition [7] 0.62%

COc1ccc(S(=O)(=O)Cc2ccc(C(=O)N3CCN(c4ncccn4)CC3)o2)cc1
inactive: growth inhibition [1] -2.81% | growth inhibition [2] 4.27% | viability increase [3] -2.72% | viability [4] 106% | viability [5] 103% | inhibition [6] 2.58% | RAM network inhibition [7] 2.27%

Cc1cc2nc(-c3cccc(NC(=O)c4ccc(Br)o4)c3C)oc2cc1C
inactive: growth inhibition [1] -0.715% | growth inhibition [2] -9.59% | viability increase [3] 3.53% | viability [4] 87% | viability [5] 84.2% | inhibition [6] 2.33% | RAM network inhibition [7] 2.65%

CCc1nc(N(CC)CC)c2oc3ccccc3c2n1
inactive: growth inhibition [1] -2.86% | growth inhibition [2] -35.2% | viability increase [3] -4.87% | viability [4] 75.5% | viability [5] 71% | inhibition [6] -0.16% | RAM network inhibition [7] 1.04%

CC(=O)c1ccc(OCCCC(=O)NCC(c2ccco2)N(C)C)cc1 (configuration not stated)
inactive: growth inhibition [1] 4.54% | growth inhibition [2] -0.015% | viability increase [3] -4.73% | viability [4] 68.9% | viability [5] 85.3% | inhibition [6] 0.755% | RAM network inhibition [7] 1.98%

C=C(C)CSc1nnc(-c2ccc(OC)c(OC)c2)n1N
inactive: growth inhibition [1] 11.8% | growth inhibition [2] 7.34% | viability increase [3] -0.31% | viability [4] 96% | viability [5] 99.2% | inhibition [6] -0.36% | RAM network inhibition [7] 3.74%

CN(C)CCNC(=O)c1ccc(CS(=O)(=O)c2ccc(Br)cc2)o1
inactive: growth inhibition [1] 3.18% | growth inhibition [2] 4.8% | viability increase [3] -0.05% | viability [4] 103% | viability [5] 103% | inhibition [6] 0.565% | RAM network inhibition [7] 2.81%

COc1ccc(C(C)=O)cc1CSc1nnc(C)s1
inactive: growth inhibition [1] -9.51% | growth inhibition [2] -8.14% | viability increase [3] -2.37% | viability [4] 96.5% | viability [5] 96.8% | inhibition [6] -0.565% | RAM network inhibition [7] 0.11%

CCC(C)NC(=O)CCS(=O)(=O)c1ccc2c(c1)n(C)c(=O)c(=O)n2C (configuration not stated)
inactive: growth inhibition [1] -2.86% | growth inhibition [2] 4.93% | viability increase [3] -0.01% | viability [4] 103% | viability [5] 99.1% | inhibition [6] 3% | RAM network inhibition [7] 3.76%

COc1ccc(-c2cc(C(F)(F)F)nc(N3CCN(C)CC3)n2)cc1
inactive: growth inhibition [1] 1.48% | growth inhibition [2] -4.37% | viability increase [3] -5.32% | viability [4] 33.7% | viability [5] 42.9% | inhibition [6] 1.43% | RAM network inhibition [7] 4.04%

O=C(CSc1nc(-c2ccco2)cc(C(F)(F)F)n1)N1CCN(Cc2ccccc2)CC1
inactive: growth inhibition [1] -6.8% | growth inhibition [2] -13.4% | viability increase [3] -4.54% | viability [4] 86.8% | viability [5] 82.8% | inhibition [6] -0.555% | RAM network inhibition [7] 6.26%

O=C(Cn1cc2c(n1)CCCC2)Nc1ccccc1Cl
inactive: growth inhibition [1] -4.82% | growth inhibition [2] -3.03% | viability increase [3] -1.53% | viability [4] 99.4% | viability [5] 98.9% | inhibition [6] 1.91% | RAM network inhibition [7] 1.47%

CSC1=NCCN1C(=O)COc1ccc2ccccc2c1
inactive: growth inhibition [1] -2.13% | growth inhibition [2] -6.38% | viability increase [3] 0.69% | viability [4] 98.9% | viability [5] 101% | inhibition [6] 2.77% | RAM network inhibition [7] -0.94%

CCCCn1cc(C(C)(C)C)c(C#N)c1NC(C)=O
inactive: growth inhibition [1] -21.7% | growth inhibition [2] -4.88% | viability increase [3] -1.24% | viability [4] 97.8% | viability [5] 98.8% | inhibition [6] 1.43% | RAM network inhibition [7] 5.33%

Cc1sc2nc(SC(C)C)nc(N)c2c1C
inactive: growth inhibition [1] 6.53% | growth inhibition [2] 7.72% | viability increase [3] 0.28% | viability [4] 103% | viability [5] 104% | inhibition [6] 1.69% | RAM network inhibition [7] 4.8%

COc1cc(C(=O)Nc2ccc(N(C)C)cc2)cc(OC)c1OC
inactive: growth inhibition [1] -13.9% | growth inhibition [2] -11.7% | viability increase [3] -5.23% | viability [4] 82.2% | viability [5] 82.9% | inhibition [6] 1.14% | RAM network inhibition [7] 2.49%

CC1CCCC(NC(=O)CN(C)S(=O)(=O)c2cccc3cccnc23)C1C (configuration not stated)
inactive: growth inhibition [1] -10.9% | growth inhibition [2] -18.7% | viability increase [3] -3.62% | viability [4] 98.7% | viability [5] 88.4% | inhibition [6] 0.34% | RAM network inhibition [7] 3.61%

CCOC(=O)C1=C(C)NC(=O)NC1c1ccc(N(C)C)cc1 (configuration not stated)
inactive: growth inhibition [1] -12.3% | growth inhibition [2] -5.65% | viability increase [3] -2.7% | viability [4] 96.9% | viability [5] 92.9% | inhibition [6] 2.35% | RAM network inhibition [7] 5.85%

O=C(NC1CCCCC1)c1ccc(Br)o1
inactive: growth inhibition [1] -5.84% | growth inhibition [2] -1.68% | viability increase [3] -1.9% | viability [4] 102% | viability [5] 102% | inhibition [6] 0.915% | RAM network inhibition [7] 3.82%

CC(=O)c1c(C)nn(C(=O)c2cccs2)c1C
inactive: growth inhibition [1] 1.07% | growth inhibition [2] 5.09% | viability increase [3] -0.49% | viability [4] 91% | viability [5] 106% | inhibition [6] 1.89% | RAM network inhibition [7] -0.62%
